Compound activity as filed in PubChem.
Shown are actives, neighbours in structure and some others; about 1.4% of the full set was active somewhere.
UBC9 SUMO inh = inhibitors of in vitro SUMOylation cascade, primary screen, biochemical, HTRF, uHTS. SUMO-conjugating enzyme UBC9 (Homo sapiens), P63279. HTRF SUMOylation assay, SAE1/SAE2 + UBC9. inhibition, % at 35 µM. 290,000 tested, 0.36% active. AID 2006, 2009; in the data active = inhibition above about 50%, passing the limit was not always enough
Target sequence (P63279 whole entry, looked up): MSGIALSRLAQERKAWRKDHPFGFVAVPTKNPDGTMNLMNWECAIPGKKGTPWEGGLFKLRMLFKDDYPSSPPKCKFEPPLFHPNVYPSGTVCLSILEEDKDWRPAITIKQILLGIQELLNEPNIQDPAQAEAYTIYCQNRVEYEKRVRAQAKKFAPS
UCH37 inh = inhibitors of human UCH37 deubiquitinase, primary screen, biochemical, Ub-AMC cleavage, fluorescence | Ubiquitin carboxyl-terminal hydrolase isozyme L5 (Homo sapiens), Q9Y5K5 | purified proteasome/UCH37 | inhibition, % (concentration not given with the values) | 330,000 tested, 0.33% active | AID 588478, 2011;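 active = mean inhibition over replicate wells above about 20%, limit read from the data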;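 note: 0% = compound-free wells with enzyme and 100% = wells lacking proteasome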
Target sequence (Q9Y5K5 whole entry, looked up): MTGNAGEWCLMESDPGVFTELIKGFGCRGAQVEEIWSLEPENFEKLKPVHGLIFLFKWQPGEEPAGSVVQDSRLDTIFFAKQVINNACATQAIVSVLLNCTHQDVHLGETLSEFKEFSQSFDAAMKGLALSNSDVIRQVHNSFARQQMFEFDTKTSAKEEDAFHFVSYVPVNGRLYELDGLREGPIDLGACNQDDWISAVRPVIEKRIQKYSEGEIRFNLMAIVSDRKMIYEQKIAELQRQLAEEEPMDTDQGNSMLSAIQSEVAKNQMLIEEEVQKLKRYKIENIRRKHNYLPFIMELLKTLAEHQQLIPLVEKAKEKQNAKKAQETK
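assay system = human UCH37 enzyme supplied as purified proteasome complex | amount = proteasome at 0.15 nM in the dispensed enzyme solution | schedule = 30 min compound-proteasome preincubation then 25 min substrate reaction, room temperature | measured by = fluorescence, ex 355 nm, em 460 nm | benchmarks = no-proteasome wells (full inhibition) and compound-free wells (no inhibition)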
CTSL1 counter = Fasciola hepatica cathepsin L1 inhibitors, primary screen, counter-screen for PFM18AAP inhibitor project, biochemical, QFRET, fluorogenic peptide substrate; recombinant F. hepatica cathepsin L1, Z-Leu-Arg-MCA fluorescence; inhibition, % at 5.96 µM; 300,000 tested, 0.49% active; AID 1906, 2009;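 active = inhibition above the mean of all tested compounds plus 3 SD, set per screening campaign, cut at about 17% in these data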;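 note: 0% = plate median of test compound wells and 100% = 1 µM Z-Phe-Ala-diazomethylketone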
Neddylation inh = inhibitors of cullin neddylation, primary screen, biochemical, TR-FRET, uHTS, NAE and Ubc12; NEDD8-conjugating enzyme Ubc12 (Homo sapiens) + NEDD8-activating enzyme E1 regulatory …; inhibition, % at 25 µM; 360,000 tested, 0.58% active; AID 651699, 2012; in the data active = inhibition above about 36%
* marks the source's active call; other numbers are inactive results.

How did Cc1ccc(C(=O)Nc2cccc(C(=O)NN=Cc3ccc(O)cc3)c2)cc1 do in these assays?
UCH37 inh: -4.0

How did O=c1c(C=NOCc2ccc(Cl)cc2Cl)c[nH]n1-c1cccc(Cl)n1 do in these assays?
UCH37 inh: 2.9

What do the screens show for `CCc1sc(N(C(=O)Cc2ccccc2)c2ccc(F)cc2)nc1-c1ccccc1`?
UBC9 SUMO inh: 2.7; UCH37 inh: 24.3*; CTSL1 counter: 1.4; Neddylation inh: -0.8

How did COc1ccc(NC(=O)CN2c3cccc4cccc(c34)S2(=O)=O)cc1 do in these assays?
UBC9 SUMO inh: 0.4; UCH37 inh: -2.0; CTSL1 counter: 0.4; Neddylation inh: 20.5

What do the screens show for `O=C(Cc1ccccc1)NN=Cc1cccs1`?
UCH37 inh: -1.1

Results for CN(C)Cc1cc(C(C)(C)C)cc(C(C)(C)C)c1O ?
UBC9 SUMO inh: 12.0; UCH37 inh: -0.1; CTSL1 counter: 1.5; Neddylation inh: -0.2

How did O=C(CN1C(=O)/C(=C/c2ccco2)SC1=S)Nc1ccc(O)c(C(=O)O)c1 do in these assays?
UBC9 SUMO inh: 50.8*; UCH37 inh: 10.9; CTSL1 counter: -4.2; Neddylation inh: 24.5

What do the screens show for `O=C(NN=Cc1ccc(Br)o1)c1ccc2c(c1)OCCO2`?
UCH37 inh: 5.6

Results for N/C(=N\OS(=O)(=O)c1ccc(Br)cc1)c1ccncc1 ?
UBC9 SUMO inh: -7.5; UCH37 inh: 3.6; CTSL1 counter: 29.0*; Neddylation inh: -4.6

Results for O=C(CC(c1ccco1)C1CCCCC1=O)c1ccccc1 (stereo not given) ?
UBC9 SUMO inh: 1.8; UCH37 inh: 0.6; CTSL1 counter: 52.0*; Neddylation inh: 2.6

What do the screens show for `C[C@H]1CCC[C@]2(CC(=O)c3cc(F)ccc3O2)C1`?
UCH37 inh: -19.8; CTSL1 counter: -0.7; Neddylation inh: 25.1

Results for O=C1/C(=C/c2ccco2)SC(=S)N1c1cccnc1 ?
UBC9 SUMO inh: 83.6*; UCH37 inh: 6.4; Neddylation inh: -4.0

How did O=C(Cc1ccccc1[N+](=O)[O-])NN=Cc1cccnc1 do in these assays?
UCH37 inh: -0.9

How did CCCc1cc(=O)n2c(nc3ccccc32)[nH]1 do in these assays?
UBC9 SUMO inh: -10.3; UCH37 inh: -47.6; CTSL1 counter: 0.4; Neddylation inh: 49.4*

What do the screens show for `C=CCn1c(CNc2ccc(C)cc2)nnc1SCC(=O)NN=Cc1ccc(O)cc1O`?
UCH37 inh: 10.3

What do the screens show for `CCCc1cc(=O)oc2cc(OCC(=O)NCC3CCC(C(=O)O)CC3)ccc12` (stereo not given)?
UBC9 SUMO inh: -8.7; UCH37 inh: -16.6; CTSL1 counter: -0.1; Neddylation inh: 26.1

Results for CC(CC(=O)NC12CC3CC(CC(C3)C1)C2)=NNC(=O)c1ccc(F)cc1 ?
UCH37 inh: 2.0

What do the screens show for `COc1cc(C(=O)COC(=O)CNC(=O)C2CCCCC2)cc(OC)c1OC`?
UBC9 SUMO inh: 10.4; UCH37 inh: 3.0; CTSL1 counter: 35.8*; Neddylation inh: 4.8

How did Cc1ccc(C(=O)ONc2ccc(N=O)cc2)cc1 do in these assays?
UBC9 SUMO inh: -23.6; UCH37 inh: 6.2; CTSL1 counter: 2.7; Neddylation inh: -17.0

What do the screens show for `COc1ccc(C=NNC(=O)OC(C)(C)C)cc1OC`?
UCH37 inh: 5.4

Results for O=C(CNC(=O)c1cccs1)NN=Cc1cccc(Br)c1 ?
UCH37 inh: 2.2

Results for O=C(NN=C/C=C/c1ccccc1)c1ccncc1 ?
UCH37 inh: 3.4

How did CC1=C(C(=O)Nc2ccccc2)C(c2ccc(C)o2)n2c(s/c(=C\c3ccco3)c2=O)=N1 (stereo not given) do in these assays?
UBC9 SUMO inh: 71.8*; Neddylation inh: -14.4

How did N#Cc1cc2c(=O)n3ccccc3nc2n(Cc2ccco2)c1=NC(=O)c1ccco1 do in these assays?
UBC9 SUMO inh: 51.9*; UCH37 inh: -49.4; CTSL1 counter: -6.8

What do the screens show for `COc1ccc(C(C)=NNc2nc(-c3ccccc3)cc(=O)[nH]2)cc1`?
UCH37 inh: -139.8

Results for CC(=NNc1nncc2ccccc12)c1ccc(Cl)c([N+](=O)[O-])c1 ?
UCH37 inh: 4.7

Results for O=C(N/N=C/c1ccc(OCc2ccccc2)cc1)c1ccco1 ?
UBC9 SUMO inh: 11.8; CTSL1 counter: 22.2*; Neddylation inh: -10.8

What do the screens show for `C[C@@H](OC(=O)N(C)Cc1ccccc1)[C@H]1O[C@]2(C)CCCC[C@H]1O2`?
UCH37 inh: 30.0*; Neddylation inh: -11.0

Results for O=C(Nc1ccccc1-c1nc2ccccc2s1)c1cccnc1Cl ?
UBC9 SUMO inh: 58.2*; UCH37 inh: -108.9; CTSL1 counter: 4.9; Neddylation inh: -35.8

What do the screens show for `COc1cccc(OC)c1C(=O)Nc1nc2ccc([N+](=O)[O-])cc2s1`?
UBC9 SUMO inh: 2.7; UCH37 inh: 21.2*; CTSL1 counter: 1.0; Neddylation inh: -15.6

What do the screens show for `C/C(C=NNC(=O)Cn1cncn1)=C/c1ccc(C(C)C)cc1`?
UCH37 inh: 23.3*

What do the screens show for `O=C(O)CCC(=NNc1ccc(S(=O)(=O)N2CCOCC2)cc1[N+](=O)[O-])c1cccs1`?
UCH37 inh: 20.1*

What do the screens show for `Cc1ccn2c(C(=O)NN=Cc3ccc4c(c3)OCO4)c(C)nc2c1`?
UCH37 inh: 5.6

Results for C#CCNC(=O)C1=C[C@@H](c2ccc(Br)cc2)[C@H](CCCO)[C@@H](OCC)O1 ?
UBC9 SUMO inh: 9.3; UCH37 inh: 24.2*; CTSL1 counter: 0.8; Neddylation inh: -19.4

What do the screens show for `CC(C)N(C(=O)NC(=O)Nc1ccccn1)S(C)(=O)=O`?
UBC9 SUMO inh: 17.5; UCH37 inh: -110.1; CTSL1 counter: -0.3; Neddylation inh: 26.7

Results for Oc1c(C(c2ccccc2)N2CCOCC2)ccc2ccccc12 (stereo not given) ?
UCH37 inh: 2.1; Neddylation inh: 41.5*

Results for CC(C)NC(=O)CSc1nnc2sc3ccccc3n12 ?
UBC9 SUMO inh: 9.4; UCH37 inh: 1.3; CTSL1 counter: -1.7; Neddylation inh: -4.5

Results for Cc1ccc(S(=O)(=O)CCSc2cccc(C(=O)Nc3ccccc3C(=O)O)c2)cc1 ?
UBC9 SUMO inh: -3.8; UCH37 inh: 24.8*; CTSL1 counter: -0.1; Neddylation inh: 15.6

How did O=C(Cc1ccccc1)NN=C/C=C/c1ccccc1[N+](=O)[O-] do in these assays?
UCH37 inh: 4.7

Results for COc1ccc(OC)c(-c2csc(NC(=O)CSc3ccc([N+](=O)[O-])cc3)n2)c1 ?
UBC9 SUMO inh: -18.5; UCH37 inh: 33.1*; CTSL1 counter: 1.0; Neddylation inh: -15.2
